Results reported in ChEMBL document CHEMBL1811783, “Positive GABA(A) receptor modulators from Acorus calamus and structural analysis of (+)-dioxosarcoguaiacol by 1D and 2D NMR and molecular modeling” (J Nat Prod, 2011).

Assays:
Assay type in all cases: cell-based
Oocyte [1] = test: Allosteric modulation of rat gamma-aminobutyric acid receptor A alpha1beta2gamma2S expressed in Xenopus oocytes assessed as potentiation of GABA-mediated chloride current at 0.1 to 1000 uM after 20 secs by voltage clamp assay
Method in brief: (§1)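 Rat α1β2γ2S cRNAs (1:1:10) injected into collagenase-defolliculated Xenopus oocytes, stored at 18 °C, recorded days 1–5. Two-microelectrode voltage clamp at −70 mV in 90 mM NaCl/1 mM KCl/1 mM MgCl2/1 mM CaCl2/5 mM HEPES pH 7.4. Compounds at 0.1–1000 μM co-applied by fast perfusion with GABA at EC5–10, determined from a 0.1 μM–1 mM GABA concentration–response. Read-out: IGABA potentiation.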

[2] = Allosteric modulation of rat gamma-aminobutyric acid receptor A alpha1beta2gamma2S expressed in Xenopus oocytes assessed as potentiation of GABA-mediated chloride current after 20 secs by voltage clamp assay; settings: Oocyte; method in brief: as §1
Oocyte [3] = test: Allosteric modulation of gamma-aminobutyric acid receptor A alpha1beta2gamma2S expressed in Xenopus oocytes assessed as potentiation of GABA-mediated chloride current at 1 uM by voltage clamp assay
Method in brief: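 Rat α1β2γ2S cRNAs (1:1:10) injected into collagenase-defolliculated oocytes, stored at 18 °C, recorded days 1–5. Two-microelectrode voltage clamp at −70 mV in HEPES-buffered bath (pH 7.4). Compound in bath solution with GABA EC5–10 (from a 0.1 μM–1 mM GABA concentration–response) applied by automated fast perfusion at 300 μL/s. Read-out is IGABA potentiation.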

**Q.** Which Emax (Oocyte [1]) does the source give for CC1=CC[C@]2(CC1=O)[C@@H](C)CC[C@H]2C(C)C here?
**A.** The Emax was 241%.

**Q.** What about the EC50 [2] of the same compound?
**A.** Its EC50 is 34 µM.

**Q.** Which Activity (Oocyte [3]) does the source give for CC1=C2[C@H](/C=C(\C)C(=O)O)CC[C@@H](C)[C@H]2CC1 here?
**A.** The Activity was 400%.

**Q.** Which results are given for C=C1CC/C=C(\C)CC[C@@H](C(C)C)C(=O)C1?
**A.** Emax (Oocyte [1]): 886%; EC50 [2]: 135 µM

**Q.** With CCc1cc2c(s1)N(C)C(=O)CN=C2c1ccccc1Cl as the compound, how does the Activity (Oocyte [3]) read?
**A.** Its Activity is 260%.

**Q.** Which Emax (Oocyte [1]) does the source give for C[C@@H]1CCC2=C1C=C1C(C)(C)OO[C@@]1(O)C[C@H]2C here?
**A.** The Emax was 588%.

**Q.** What about the EC50 [2] of the same compound?
**A.** The EC50 was 65.3 µM.

**Q.** Which Emax (Oocyte [1]) does the source give for C/C=C\c1cc(OC)c(OC)cc1OC [CIS-ASARONE] here?
**A.** Its Emax is 1200%.

**Q.** And the EC50 [2]?
**A.** The EC50 was 172 µM.

**Q.** For C=C[C@]1(C)CC[C@@H](C(C)C)C(=O)[C@H]1C(=C)C, which Emax (Oocyte [1]) is on record?
**A.** The Emax was 669%.

**Q.** What about the EC50 [2] of the same compound?
**A.** Its EC50 is 64.8 µM.

**Q.** For Cc1ncc2n1-c1ccc(Cl)cc1C(c1ccccc1F)=NC2, which Activity (Oocyte [3]) is on record?
**A.** The Activity was 342%.

**Q.** For Cc1nnc2n1-c1ccc(Cl)cc1C(c1ccccc1Cl)=NC2, which Activity (Oocyte [3]) is on record?
**A.** The Activity was 253%.

**Q.** With C=C[C@]1(C)CC[C@@H](C(C)C)C(=O)C1=C(C)C as the compound, how does the Emax (Oocyte [1]) read?
**A.** The Emax was 164%.

**Q.** And the EC50 [2]?
**A.** The EC50 was 109 µM.
